Compound activity: PubChem BioAssay, several laboratories
Hits are enriched below; roughly 4% of the tested compounds scored in any of these assays.
RAM network inh: inhibitors of the yeast RAM network; S. cerevisiae dse1pr::URA3 reporter, 5-FOA growth OD615, 2 d; analog-sensitive cbk1-as2 kinase mutant strain; inhibition, % at 50 µM; 190,000 tested, 1.8% active; AID 868;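 active = inhibition above a set limit, 3 SD over mean compound inhibition, cut at about 8.4% in these data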;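 note: 0% = DMSO-only wells with no growth and 100% = 10 µM 1-NA-PP1 full growth; inhibition rescues growth on 5-FOA so higher OD means more RAM inhibition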
Insulin prom inh: TRM-6 insulin promoter activity inhibition; TRM-6 cells, insulin promoter-eGFP reporter, imaging; reporter expression induced with tamoxifen; inhibition, % at 2 µM; 130,000 tested, 0.9% active; AID 1273;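 active = inhibition above the mean plus 3 SD, with well images judged a real hit on visual review, cut at about 60% in these data, passing the limit was not always enough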
MDM2 E3 inh: Mdm2 E3 ligase (human) inhibition; Q00987; cell-based MDM2 ubiquitination luciferase reporter, 2 h; 0 = plate control, 100 = twice control, blank-subtracted; signal enhancement, % at 5 µM; 210,000 tested, 0.11% active;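 active = signal enhancement of 30% or more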;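 note: luminescence tracks abundance of the self-degrading MDM2-luciferase fusion protein; higher signal means inhibition of MDM2 E3 ligase activity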
Target sequence (Q00987 whole entry, looked up, the tested form may be a part): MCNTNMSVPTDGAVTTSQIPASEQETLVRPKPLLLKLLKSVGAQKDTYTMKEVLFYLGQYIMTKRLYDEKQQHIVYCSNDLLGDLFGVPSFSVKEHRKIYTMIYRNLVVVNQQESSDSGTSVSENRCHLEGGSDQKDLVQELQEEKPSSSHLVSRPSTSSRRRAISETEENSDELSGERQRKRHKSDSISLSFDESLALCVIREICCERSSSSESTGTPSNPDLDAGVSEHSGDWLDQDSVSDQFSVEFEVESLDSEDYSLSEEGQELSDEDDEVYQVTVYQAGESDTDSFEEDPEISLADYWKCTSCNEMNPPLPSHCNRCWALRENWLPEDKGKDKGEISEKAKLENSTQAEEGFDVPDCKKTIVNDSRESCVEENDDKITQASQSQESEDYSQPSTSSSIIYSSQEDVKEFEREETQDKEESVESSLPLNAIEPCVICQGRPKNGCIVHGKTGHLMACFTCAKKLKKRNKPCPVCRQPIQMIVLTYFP
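Assay system: stable mammalian line carrying autodegrading MDM2–luciferase fusion reporter; Input: 2000 cells in each well; Compound dosing: single-point 5 µM; Schedule: 2 h compound exposure at 37 °C; Signal: SteadyLite luciferase luminescence after 15 min room-temperature reagent incubation; Evaluation: % luminescence enhancement versus blank-corrected plate control mean; Benchmarks: plate controls and plate blanks.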
Measles CPE: protection of cells from measles virus; Measles virus-infected cells, CPE protection, absorbance; protection (pct of control), % at 4 µM; 140,000 tested, 1.5% active; AID 841; in the data active = protection mostly above about 24%, no sharp cut-off; inactive = mostly below about 26%
BB579 growth dn: chemicals that inhibit yeast BB579 growth in restrictive medium (lifespan-shortening candidates); inhibition, % at 10 µM; 140,000 tested, 0.51% active; AID 804; S. cerevisiae BB579 growth, OD615, 48 h;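 active = inhibition above a set limit, 3 SD over the mean compound inhibition, cut at about 44% in these data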
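Test system: S. cerevisiae DeaD strain BB579 yeast; Medium: restrictive CSMM-D medium; Compound: one dose, 10 µM compound with 0.25% DMSO; Incubation: 4 h cell preincubation, 48 h compound exposure, 30 °C humidified; Signal: OD at 615 nm; Benchmarks: amphotericin B at 10 µg/mL as positive control.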
Yeast life ext: yeast lifespan extension; 130,000 tested, 0.68% active; S. cerevisiae growth with nicotinamide, OD615; deaD strain in restrictive glucose medium; inhibition of the nicotinamide effect, % at 10 µM; AID 775;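 active = inhibition above a set limit, placed 3 SD over the median of all compounds, cut at about 26% in these data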;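 note: 0% = nicotinamide-treated wells and 100% = cells grown without nicotinamide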
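Assay system: engineered S. cerevisiae DeaD replicative-lifespan strain, galactose-grown log-phase cells; medium: restrictive CSMM-D dextrose medium; also added: nicotinamide, 1.5 mM, co-present with compound; schedule: 48 h compound exposure at 30 °C, humidified; detection: absorbance at 615 nm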
Active calls of the source: *; u = inconclusive; x = no result shown.

SMILES	RAM network inh	Insulin prom inh	MDM2 E3 inh	Measles CPE	BB579 growth dn	Yeast life ext
O=C(NCc1ccccc1)c1cccc(COc2ccccc2Cl)c1	8.6*	x	16	17	-27	-12
N=c1ncn(Cc2ccccc2)c2nc(SCCOc3ccccc3)[nH]c12	6	x	-12	17	-8	4
Cc1nc(N(C)Cc2ccccc2)c2nnn(Cc3ccccc3)c2n1	6	0	-26	19	-80	6
Cc1cc(C)c(NC(=O)COC(=O)c2cccc3c2C(=O)c2ccccc2C3=O)c(C)c1	4	-25	-9	6	-39	18
COc1ccc(NS(=O)(=O)c2ccc(N3CCOCC3)c(NC(=O)c3ccc(OC)cc3)c2)cc1	8.6*	-69	-4	9	-22	6
Cc1ccc(NC(=O)C(C)c2cccc(C(=O)c3ccccc3)c2)cc1O (stereo not drawn)	8.8*	-64	3	19	-56	7
O=C1N=C2N(CCN3CCCCC3)c3ccccc3N2/C1=C\c1ccc([N+](=O)[O-])o1	0	-388	-12	x	x	x
CC(=O)c1ccc(NC(=O)CSc2nnc(-c3ccco3)c(-c3ccco3)n2)cc1	3	x	-5	x	x	x
CCNc1nc(NCC)nc(SCCOC(=O)Nc2ccc(Cl)cc2Cl)n1	10*	-29	-3	2	-18	-3
Cc1ccccc1/C=N/Nc1ncnc2nc[nH]c12	x	x	-4	x	x	x
CN(C)c1ccc(/C=C(\Cl)c2nc3ccccc3s2)cc1	8.6*	-48	x	5	-52	0
CC1=NN(Cc2ccccc2)C(=O)C1C(c1ccccc1)C(C#N)C#N (stereo not drawn)	2	17	3	26	-26	38*
Cc1nc(NCCc2ccccc2)c2oc3ccccc3c2n1	3	69*	-10	8	-76	-17
Cn1cccc1C(=O)Nc1nc(-c2ccccn2)cs1	0	9	-19	6	46*	-20
COCCCNC(=O)c1cccc(C(=O)NCCCOC)c1	1	x	1	23*	-48	-17
CCOc1ccc(N(CC(=O)NC2CCCC(C)C2C)S(=O)(=O)c2c(C)noc2C)cc1 (stereo not drawn)	2	x	-15	4	-6	3
Cc1ccc(S(=O)(=O)NNC(=O)C(O)(c2ccccc2)c2ccccc2)cc1	3	-89	-10	10	-18	4
CN(C)S(=O)(=O)c1ccc(Cl)c(NC(=O)CSc2nc3c(cc2C#N)C(=O)CC(C)(C)C3)c1	9.1*	6	-4	7	-26	0
Cc1ccc(Oc2nc3ccccc3n3c(C)nnc23)c(C)c1	0	x	-2	14	-76	74*
NC(=O)c1c(NC(=O)C2CCCO2)sc2c1CCCC2 (stereo not drawn)	2	0	34*	12	18	-8
C=C(CCC(=O)c1ccccc1)C(=O)c1ccccc1	-2	x	-15	6	-29	31*
O=C(CN1C(=O)CSc2ccccc21)Nc1ccc2c(c1)OCCO2	1	0	0	14	-39	-13
Cc1cnc(NC(=O)COc2cccc3c2OC(C)(C)C3)s1	1	11	-3	65*	-29	-20
Nc1ccc(NC(=O)c2cccs2)c(Cl)c1	1	-100	-28	14	-8	-20
Cc1cc(C)n(-c2nc3ccccc3nc2Nc2ccc3c(c2)OCO3)n1	7	x	-13	42*	-47	-2
SMILES	RAM network inh	Insulin prom inh	MDM2 E3 inh	Measles CPE	BB579 growth dn	Yeast life ext
COc1cccc(C(C2=C(O)CC(C)(C)CC2=O)C2C(=O)CC(C)(C)CC2=O)c1 (stereo not drawn)	0	21	-13	20	-32	22
Cc1ccc(OCC(=O)N(Cc2ccccc2)C2CCS(=O)(=O)C2)c([N+](=O)[O-])n1 (stereo not drawn)	-1	x	-3	37*	1	-5
CCOc1nc(NC2CCCCC2)nc(NC(C)(C)C)n1	-1	u	-13	61*	-2	x
COc1ccc2c(=O)c3c(=O)n(Cc4ccco4)c(-c4ccco4)nc3oc2c1	-1	10	-3	6	-66	75*
Cc1cc(Cl)c(S(=O)(=O)N2CCN(c3ccccc3)CC2)cc1OCC(N)=O	3	33	-5	9	-25	x
C/C(=N\O)C(=O)NCCN(C)C	1	x	6	18	12	5
